Laboratory results as given in publication PMC9083272 (RSC Advances, 2018).
Where two headings read alike, the source gives them in different places.

What was measured:
[1] = Potentiometric titration, protonation constants; format: physicochemical; settings: I = 0.15 mol dm^−3 NaCl
[2] = cited from earlier work
[3] = Thermodynamic properties of iron; format: physicochemical; settings: I = 0.15 mol dm^−3 NaCl
Summary of the method: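 Log β came from potentiometric titrations at 25, 37 and 40 °C in 0.15 mol dm−3 NaCl. ΔG was computed as −2.303RT log10 β. ΔH and ΔS per species were taken as the slope and intercept, respectively, of a Van't Hoff plot across the three temperatures. Units: ΔG and ΔH in kJ mol−1, ΔS in kJ mol−1 K−1.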

[4] = Potentiometric determination of complex formation constants; format: physicochemical; settings: I = 0.15 mol dm^−3 NaCl
Summary of the method: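 Test ligand in 3 × 10−3 mol dm−3 HCl with 0.15 mol dm−3 NaCl, in fresh DI water, titrated with carbonate-free 0.1 mol dm−3 NaOH. Runs: acid alone, ligand alone, and ligand plus Fe(III) at 3 × 10−3, 1.5 × 10−3 or 1 × 10−3 mol dm−3 (metal:ligand 1:1, 1:2, 1:3). Water bath ±0.1 °C, pH glass electrode, pH 2–11, triplicate. Log β refined jointly from the three ratios.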

[5] = 298.15 K and 0.05 M, ref Gergely et al. 21
[6] = 298.15 K and 0.15 mol dm^−3 NaNO3, ref Angkawijaya et al. 22

In the case of NCC(=O)O [Gly, glycine], the pKa1 ([1]; 25 °C) is reported as 2.51(7), the pKa2 ([1]; 25 °C) is reported as 9.68(3) and the pKa1 ([1]; 37 °C) is reported as less than 2. For the same compound, the pKa2 ([1]; 37 °C) was 9.37(1), the pKa1 ([1]; 40 °C) was less than 2 and the pKa2 ([1]; 40 °C) was 9.27(2). For the same compound, the pKa1 [2, 5] was 2.33, the pKa2 [2, 5] was 9.61 and the pKa1 [2, 6] was 2.32. The pKa2 [2, 6] was 9.62, the “−ΔG” value ([3]; complex [MA2H−2], 25 °C) was 8.927 kcal/mol and the “−ΔG” value ([3]; complex [MA2H−2], 37 °C) was 10.71 kcal/mol. The “−ΔG” value ([3]; complex [MA2H−2], 40 °C) was 11.71 kcal/mol, the ΔH ([3]; complex [MA2H−2]) was 43.332 kcal/mol and the ΔS ([3]; complex [MA2H−2]) was −0.73 kJ mol^−1 K^−1. The “−ΔG” value ([3]; complex [MA2H−3], 25 °C) was -6.341 kcal/mol, the “−ΔG” value ([3]; complex [MA2H−3], 37 °C) was -4.185 kcal/mol and the “−ΔG” value ([3]; complex [MA2H−3], 40 °C) was -2.25 kcal/mol. The ΔH ([3]; complex [MA2H−3]) was 79.802 kcal/mol, the ΔS ([3]; complex [MA2H−3]) was −1.20 kJ mol^−1 K^−1 and the “−ΔG” value ([3]; complex [MA2], 25 °C) was 26.104 kcal/mol. The “−ΔG” value ([3]; complex [MA2], 37 °C) was 27.727 kcal/mol, the “−ΔG” value ([3]; complex [MA2], 40 °C) was 28.265 kcal/mol and the ΔH ([3]; complex [MA2]) was 16.12 kcal/mol. The ΔS ([3]; complex [MA2]) was −0.59 kJ mol^−1 K^−1, the “−ΔG” value ([3]; complex [MA3], 25 °C) was 37.639 kcal/mol and the “−ΔG” value ([3]; complex [MA3], 37 °C) was 40.244 kcal/mol. The “−ΔG” value ([3]; complex [MA3], 40 °C) was 40.827 kcal/mol, the ΔH ([3]; complex [MA3]) was 26.109 kcal/mol and the ΔS ([3]; complex [MA3]) was −0.89 kJ mol^−1 K^−1. The “−ΔG” value ([3]; complex [MAH−1], 25 °C) was 8.475 kcal/mol, the “−ΔG” value ([3]; complex [MAH−1], 37 °C) was 9.405 kcal/mol and the “−ΔG” value ([3]; complex [MAH−1], 40 °C) was 9.68 kcal/mol. For the same compound, the ΔH ([3]; complex [MAH−1]) was 15.23 kcal/mol, the ΔS ([3]; complex [MAH−1]) was −0.33 kJ mol^−1 K^−1 and the “−ΔG” value ([3]; complex [MAH−2], 25 °C) was 3.172 kcal/mol. For the same compound, the “−ΔG” value ([3]; complex [MAH−2], 37 °C) was 4.739 kcal/mol, the “−ΔG” value ([3]; complex [MAH−2], 40 °C) was 5.416 kcal/mol and the ΔH ([3]; complex [MAH−2]) was 39.888 kcal/mol. For the same compound, the ΔS ([3]; complex [MAH−2]) was −0.60 kJ mol^−1 K^−1, the “−ΔG” value ([3]; complex [MA], 25 °C) was 12.51 kcal/mol and the “−ΔG” value ([3]; complex [MA], 37 °C) was 13.61 kcal/mol. The “−ΔG” value ([3]; complex [MA], 40 °C) was 14.18 kcal/mol, the ΔH ([3]; complex [MA]) was 19.01 kcal/mol and the ΔS ([3]; complex [MA]) was −0.44 kJ mol^−1 K^−1. The “log β” value ([4]; complex [MA2H−2], 25 °C) was 6.54(5), the “log β” value ([4]; complex [MA2H−2], 37 °C) was 7.55(4) and the “log β” value ([4]; complex [MA2H−2], 40 °C) was 8.17(8). For the same compound, the “log β” value ([4]; complex [MA2H−3], 25 °C) was −4.65(11), the “log β” value ([4]; complex [MA2H−3], 37 °C) was −2.95(5) and the “log β” value ([4]; complex [MA2H−3], 40 °C) was −1.57(9). The “log β” value ([4]; complex [MA2H−4], 40 °C) was −11.78(10), the “log β” value ([4]; complex [MA2], 25 °C) was 19.10(11) and the “log β” value ([4]; complex [MA2], 37 °C) was 19.54(10). The “log β” value ([4]; complex [MA2], 40 °C) was 19.72(13), the “log β” value ([4]; complex [MA3], 25 °C) was 27.59(9) and the “log β” value ([4]; complex [MA3], 37 °C) was 28.35(3). The “log β” value ([4]; complex [MA3], 40 °C) was 28.49(14), the “log β” value ([4]; complex [MAH−1], 25 °C) was 6.21(2) and the “log β” value ([4]; complex [MAH−1], 37 °C) was 6.63(2). The “log β” value ([4]; complex [MAH−1], 40 °C) was 6.75(5), the “log β” value ([4]; complex [MAH−2], 25 °C) was 2.32(2) and the “log β” value ([4]; complex [MAH−2], 37 °C) was 3.34(3). The “log β” value ([4]; complex [MAH−2], 40 °C) was 3.78(8), the “log β” value ([4]; complex [MA], 25 °C) was 9.17(6) and the “log β” value ([4]; complex [MA], 37 °C) was 9.59(3). For the same compound, the “log β” value ([4]; complex [MA], 40 °C) was 9.89(11).
In the case of O=C(O)[C@@H]1CCCN1 [Pro, reference compound], the pKa1 ([2]; ref Zhu et al. 23) is given as 1.99.
